Consider 21 compounds from ChEMBL document CHEMBL5107945, “Synthesis and biological evaluation of bergenin derivatives as new immunosuppressants” (RSC Med Chem, 2021).

Usually inhibition stands for the relative decrease from the control value, in per cent. By IC50 is commonly meant the concentration needed to halve the response being measured.

The nature of series [1]: Inhibition of ConA-induced proliferation of BALB/c mouse splenocyte at 10 uM incubated for 48 hrs by CCK-8 assay relative to control. The format is functional. An outline of the steps: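 Male BALB/c mouse splenocytes (6–8 weeks; red cells lysed with 0.84% NH4Cl), 5 × 10^5 cells/well in RPMI-1640 with 10% FBS and pen/strep, were stimulated with 5 μg/mL Con A with or without 10 μM compound for 48 h at 37 °C, 5% CO2. CCK-8 was added for 3 h and OD450 read. Inhibition was calculated against Con A-only wells; means ± SEM, ≥3 independent experiments.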

Series [2] in a line: Inhibition of ConA-induced IFN-gamma secretion in BALB/c mouse splenocyte at 10 uM incubated for 48 hrs by ELISA relative to control. The format is functional. In outline: (§1)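 Male BALB/c splenocytes, 5 × 10^5 cells/well, were treated with Con A (5 μg/mL) plus compound at 5 or 10 μM for 48 h at 37 °C, 5% CO2. Plates were spun at 4 °C, 1500 rpm, 5 min. Cell-free supernatant IFN-γ or IL-4 was measured by capture-antibody ELISA. Inhibition was calculated against Con A-only wells; means ± SEM, ≥3 independent experiments.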

A short description of series [3]: Cytotoxicity against human Jurkat cells assessed as reduction in cell viability incubated for 48 hrs by CCK-8 assay. The format is toxicity, cell-based. In outline:
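Human Jurkat T-leukemia cells in RPMI-1640 with 10% FBS and pen/strep, 2.5 × 10^4 cells/well, were exposed to serially diluted compound at 37 °C for 48 h. Viability was read by CCK-8 (3 h, OD450). IC50 is the concentration reducing viability to 50%.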
(Tetrazolium dyes change colour on reduction, which living cells bring about.)

The nature of series [4]: Inhibition of ConA-induced proliferation of BALB/c mouse splenocyte incubated for 48 hrs by CCK-8 assay relative to control. Format: functional, cell-based. An outline of the steps: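 IC50 was measured only for compounds giving over 50% inhibition at 10 μM. Con A (5 μg/mL)-stimulated male BALB/c splenocytes, 5 × 10^5 cells/well in RPMI-1640/10% FBS, were cultured 48 h at 37 °C, 5% CO2. Read-out was CCK-8, 3 h incubation, OD450. IC50 came from at least three independent tests.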

Series [5] is described as follows: Inhibition of ConA-induced IL-4 secretion in BALB/c mouse splenocyte at 10 uM incubated for 48 hrs by ELISA relative to control. The format is functional. In outline:
as §1
(In general: ELISA stands for enzyme-linked immunosorbent assay.)

Series [6] in a line: Selectivity index, ratio of IC50 for cytotoxicity against human Jurkat cells to IC50 for inhibition of ConA-induced proliferation of BALB/c mouse splenocyte. The note with it: mouse (splenocytes), ConA-stimulated mouse splenocytes, read-out: Ratio IC50. The format is toxicity, cell-based. In outline: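 Ratio of Jurkat IC50 to splenocyte IC50. Jurkat: 2.5 × 10^4 cells/well, serial dilutions, 48 h, 37 °C, CCK-8 viability. Splenocytes: BALB/c cells, 5 × 10^5/well, with 5 μg/mL Con A, 48 h, 37 °C, 5% CO2, CCK-8 read at OD450.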

Series [7] in a line: Inhibition of ConA-induced proliferation of BALB/c mouse splenocyte at 1 uM incubated for 48 hrs by CCK-8 assay relative to control. Format: functional. An outline of the steps: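 Positive-control condition: cyclosporine A at 1 μM in the same Con A (5 μg/mL)-stimulated BALB/c splenocyte culture, 5 × 10^5 cells/well, 48 h at 37 °C, 5% CO2. Proliferation was read by CCK-8 (3 h, OD450) against Con A-only wells.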

As to `COc1c(OCc2ccccc2)cc2c(c1OCc1ccccc1)[C@@H]1O[C@@H]3CO[C@@H](c4ccccc4)O[C@H]3[C@H](N=[N+]=[N-])[C@H]1OC2=O`, the inhibition at 10 µM in series [1] is -2.26%.
For `COc1c(OCc2ccccc2)cc2c(c1OCc1ccccc1)[C@@H]1O[C@@H]3CO[C@@H](c4ccccc4)O[C@H]3[C@H](N)[C@H]1OC2=O`, the values for the inhibition at 10 µM in series [2], in series [1] and in series [5] were 48.4%, 72.6% and 8.7%, respectively. In series [3], the IC50 at 48 h came to 39.3 µM. Also, in series [4], 8.19 µM corresponded to half-maximal inhibition (IC50).
For `COc1c(OCc2ccccc2)cc2c(c1OCc1ccccc1)[C@@H]1O[C@H](CO)[C@@H](O)[C@H](O)[C@H]1OC2=O`, the inhibition at 10 µM in series [1] is -5.95%.
For `CCCCOc1cc2c(c(OCCCC)c1OC)[C@@H]1O[C@H](CO)[C@@H](O)[C@H](O)[C@H]1OC2=O`, the inhibition at 10 µM in series [1] is -9.27%.
Turning to `COc1c(OCc2ccccc2)cc2c(c1OCc1ccccc1)[C@@H]1O[C@@H]3CO[C@@H](c4ccccc4)O[C@H]3[C@H](NS(C)(=O)=O)[C@H]1OC2=O`, the results for the inhibition at 10 µM in series [2], in series [1] and in series [5] were 71.1%, 84.9% and 67.5%, respectively. In series [3], the IC50 at 48 h came out at 33.1 µM. The same compound showed an IC50 in series [4] of 5.39 µM. For the same compound, the selectivity ratio in series [6] stood at 6.
On to `CCCCCCCOc1cc2c(c(OCCCCCCC)c1OC)[C@@H]1O[C@H](CO)[C@@H](O)[C@H](O)[C@H]1OC2=O`, for which the inhibition at 10 µM turned out to be 102% in series [2], 99% in series [1] and 98.6% in series [5]. In addition, in series [3], the IC50 at 48 h was 4.18 µM. Moreover, the IC50 in series [4] is 7.21 µM.
As for `COc1c(OCc2ccccc2)cc2c(c1OCc1ccccc1)[C@@H]1O[C@@H]3CO[C@@H](c4ccccc4)O[C@H]3[C@@H](O)[C@H]1OC2=O`, the inhibition at 10 µM in series [1] was 11.2%.
On to `COc1c(OCc2ccccc2)cc2c(c1OCc1ccccc1)[C@@H]1O[C@@H]3CO[C@@H](c4ccccc4)O[C@H]3[C@@H](OS(=O)(=O)C(F)(F)F)[C@H]1OC2=O`, for which the inhibition at 10 µM in series [2] stood at 68.6%; in series [1], 75.9%; in series [5] it was 63.1%. In series [3], the IC50 at 48 h was 44.2 µM. The IC50 in series [4] worked out at 8.05 µM.
Consider `CCCCCCCOc1cc2c(c(OCCCCCCC)c1OC)[C@@H]1O[C@H](CO)[C@@H](OCc3ccccc3)[C@H](O)[C@H]1OC2=O`, for which the inhibition at 10 µM was determined as 51.3% in series [2], 69.8% in series [1] and 51.4% in series [5]. Also, in series [3], the IC50 at 48 h was found to be 16.1 µM. The compound further showed an IC50 in series [4] of 10.6 µM.
With `COc1c(OCc2ccccc2)cc2c(c1OCc1ccccc1)[C@@H]1O[C@@H]3CO[C@@H](c4ccccc4)O[C@H]3[C@H](O)[C@H]1OC2=O`, the inhibition at 10 µM in series [2] came out at 71%; in series [1] it was 91.4%; in series [5], 76.9%. Also, the IC50 at 48 h in series [3] was 21 µM. The compound also returned an IC50 in series [4] of 3.52 µM. Moreover, in series [6], the selectivity ratio turned out to be 5.96.
Consider `CCCCCCCOc1cc2c(c(OCCCCCCC)c1OC)[C@@H]1O[C@H](COCc3ccccc3)[C@@H](O)[C@H](O)[C@H]1OC2=O`, for which the inhibition at 10 µM in series [2] was found to be 99.6%; in series [1] it was 99.4%; in series [5] it was 95.9%. Also, the IC50 at 48 h in series [3] came out at 10.1 µM. For the same compound, in series [4], half-maximal inhibition (IC50) was put at 7.66 µM.
For `C[C@H]1C[C@H]2[C@@H]3CCC4=CC(=O)C=C[C@]4(C)[C@@]3(F)[C@@H](O)C[C@]2(C)[C@@]1(O)C(=O)CO` [BETAMETHASONE], the inhibition at 10 µM was 99.3% in series [2], 89.6% in series [1] and 96.9% in series [5].
`COc1c(OCc2ccccc2)cc2c(c1OCc1ccccc1)[C@@H]1O[C@@H]3CO[C@@H](c4ccccc4)O[C@H]3[C@H](OS(=O)(=O)C(F)(F)F)[C@H]1OC2=O`: the inhibition at 10 µM in series [1] was -1.62%.
On the same count and under the same terms, in the case of `CCCCCCCOc1cc2c(c(OCCCCCCC)c1OC)[C@@H]1O[C@@H]3CO[C@@H](c4ccccc4)O[C@H]3[C@H](O)[C@H]1OC2=O` it was -6.83%.
`C/C=C/C[C@@H](C)[C@@H](O)[C@H]1C(=O)N[C@@H](CC)C(=O)N(C)CC(=O)N(C)[C@@H](CC(C)C)C(=O)N[C@@H](C(C)C)C(=O)N(C)[C@@H](CC(C)C)C(=O)N[C@@H](C)C(=O)N[C@H](C)C(=O)N(C)[C@@H](CC(C)C)C(=O)N(C)[C@@H](CC(C)C)C(=O)N(C)[C@@H](C(C)C)C(=O)N1C` [CYCLOSPORINE]: in series [7], the inhibition at 1 µM worked out at 93.5%.
Take `COc1c(O)cc2c(c1O)[C@@H]1O[C@@H]3CO[C@@H](c4ccccc4)O[C@H]3[C@H](O)[C@H]1OC2=O`: in series [1], the inhibition at 10 µM is -3.78%.
The same measure, in the same setting: then `CCCCCCCCCCOc1cc2c(c(OCCCCCCCCCC)c1OC)[C@@H]1O[C@H](CO)[C@@H](O)[C@H](O)[C@H]1OC2=O`, with 15.4%.
Consider `COc1c(O)cc2c(c1O)[C@@H]1O[C@H](CO)[C@@H](O)[C@H](O)[C@H]1OC2=O` [BERGENIN], for which the inhibition at 10 µM was -6.2% in series [2], 11.7% in series [1] and 18.3% in series [5].
Turning to `CCCCCCOc1cc2c(c(OCCCCCC)c1OC)[C@@H]1O[C@H](CO)[C@@H](O)[C@H](O)[C@H]1OC2=O`, the inhibition at 10 µM was determined as 67.4% in series [2], 98.1% in series [1] and 61.9% in series [5]. Moreover, in series [3], the IC50 at 48 h was 5.21 µM. This compound gave an IC50 in series [4] of 8.16 µM.
In the case of `CCCCCCCCOc1cc2c(c(OCCCCCCCC)c1OC)[C@@H]1O[C@H](CO)[C@@H](O)[C@H](O)[C@H]1OC2=O`, the inhibition at 10 µM in series [1] was -21.5%.
`CCCCCOc1cc2c(c(OCCCCC)c1OC)[C@@H]1O[C@H](CO)[C@@H](O)[C@H](O)[C@H]1OC2=O`: the inhibition at 10 µM in series [1] turned out to be 5.4%.
